Assay results taken from ChEMBL document CHEMBL1154735, “A strategy to minimize reactive metabolite formation: discovery of (S)-4-(1-cyclopropyl-2-methoxyethyl)-6-[6-(difluoromethoxy)-2,5-dimethylpyridin-3-ylamino]-5-oxo-4,5-dihydropyrazine-2-carbonitrile as a potent, orally bioavailable corticotropin-releasing factor-1 receptor antagonist” (J Med Chem, 2009).
≈ marks a conversion by molar mass, not a printed value.

Key:
[1] = molecular target: T1, Corticotropin-releasing factor receptor 1 (Rattus norvegicus, UniProt P35353); assay: Displacement of [125I]Tyr-o-CRF from CRF1 receptor in rat frontal cortex homogenate by binding titration assay; format: tissue-based
T1 sequence (P35353 whole entry): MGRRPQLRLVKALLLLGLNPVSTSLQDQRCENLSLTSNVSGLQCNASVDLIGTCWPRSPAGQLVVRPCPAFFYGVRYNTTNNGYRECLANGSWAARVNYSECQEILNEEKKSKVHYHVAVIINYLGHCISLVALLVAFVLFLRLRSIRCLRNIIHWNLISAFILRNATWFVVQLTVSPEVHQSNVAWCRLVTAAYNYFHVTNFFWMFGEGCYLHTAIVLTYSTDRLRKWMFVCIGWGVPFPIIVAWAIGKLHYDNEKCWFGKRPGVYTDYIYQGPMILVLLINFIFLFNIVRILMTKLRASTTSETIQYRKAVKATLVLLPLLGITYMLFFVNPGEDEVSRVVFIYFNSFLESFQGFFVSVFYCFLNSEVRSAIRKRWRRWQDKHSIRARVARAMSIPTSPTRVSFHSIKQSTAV

[2] = Metabolic stability in human liver microsomes assessed as compound remaining at 3 uM after 10 mins by HPLC/UV/MS analysis; format: ADME, Microsome; details: read-out: Stability
[3] = Metabolic stability in rat liver microsomes assessed as compound remaining at 3 uM after 10 mins by HPLC/UV/MS analysis; format: ADME, Microsome; details: read-out: Stability
Summary of the method: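 Pooled human or rat liver microsomes (1 mg/mL protein) with 3 μM compound and 1.3 mM NADPH in 100 mM sodium phosphate pH 7.4 at 37 °C; final 0.015% DMSO, 0.985% acetonitrile; stopped at 0 and 10 min, percent remaining by LC/MS/MS.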

[4] = Aqueous solubility at pH 1; format: physicochemical
[5] = Aqueous solubility at pH 6.5; format: physicochemical
[6] = Dissociation constant, pKa by spectrophotometric titration method; format: physicochemical
Summary of the method: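 Spectrophotometric titration over pH 2–11 in varying acetonitrile/water mixtures, extrapolated to 0% cosolvent.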

[7] = Oral bioavailability in Sprague-Dawley rat at 10 mg/kg dosed as aqueous suspension of Labrafil M 1944CS/DMAC/polysorbate 80, 85:10:5 (v/v) after 0.25 to 24 hrs by LC/MS/MS analysis; format: ADME, organism-based; details: in vivo
[8] = Cmax in Sprague-Dawley rat at 10 mg/kg, po dosed as aqueous suspension of 1% polysorbate 80 in 0.5% methylcellulose after 2 to 4 hrs by LC/MS/MS analysis; format: ADME, organism-based; design: dose 10 mg/kg, route oral; details: in vivo
[9] = Clearance in Sprague-Dawley rat at 2 mg/kg, iv after 0.17 to 24 hrs by LC/MS/MS analysis; format: ADME, organism-based; design: dose 2 mg/kg, route intravenous; details: in vivo
[10] = AUC in Sprague-Dawley rat at 10 mg/kg, po dosed as aqueous suspension of 1% polysorbate 80 in 0.5% methylcellulose after 0.25 to 24 hrs by LC/MS/MS analysis; format: ADME, organism-based; design: time upper 24 hr, time lower 0.25 hr, dose 10 mg/kg, route oral; details: in vivo
[11] = Fraction unbound in human serum after 3 to 7 hrs by equilibrium dialysis; format: ADME, cell-free
Summary of the method: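 Human serum spiked with compound, equilibrium-dialysed against isotonic phosphate buffer for 3 or 7 h (depending on system) at 37 °C; both sides measured by LC/MS/MS, unbound fraction as buffer/serum concentration ratio.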

[12] = Volume of distribution at steady state in Sprague-Dawley rat at 2 mg/kg, iv after 0.17 to 24 hrs by LC/MS/MS analysis; format: ADME, organism-based; design: dose 2 mg/kg, route intravenous; details: in vivo, read-out: Vdss
Summary of the method: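 Sprague–Dawley rats (n = 3) dosed 2 mg/kg iv in PEG:ethanol 90:10 (v/v) at 1 mL/kg. Plasma stored at –20 °C and quantified by LC/MS/MS after acetonitrile precipitation with internal standard.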

[13] = Oral bioavailability in Sprague-Dawley rat at 10 mg/kg dosed as aqueous suspension of 1% polysorbate 80 in 0.5% methylcellulose after 0.25 to 24 hrs by LC/MS/MS analysis; format: ADME, organism-based; details: in vivo
[14] = Octanol-water partition coefficient, log D at pH 7.4; format: physicochemical
Summary of the method: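 Partitioning between octanol and water at pH 7.4.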

[15] = Half life in Sprague-Dawley rat at 2 mg/kg, iv by LC/MS/MS analysis; format: ADME, organism-based; design: dose 2 mg/kg, route intravenous; details: in vivo
[16] = Cmax in Sprague-Dawley rat at 10 mg/kg, po dosed as aqueous suspension of Labrafil M 1944CS/DMAC/polysorbate 80, 85:10:5 (v/v) after 2 to 4 hrs by LC/MS/MS analysis; format: ADME, organism-based; design: dose 10 mg/kg, route oral; details: in vivo
[17] = AUC in Sprague-Dawley rat at 10 mg/kg, po dosed as aqueous suspension of Labrafil M 1944CS/DMAC/polysorbate 80, 85:10:5 (v/v) after 0.25 to 24 hrs by LC/MS/MS analysis; format: ADME, organism-based; design: time 0.25-24 hr, dose 10 mg/kg, route oral; details: plasma
Liver microsomes [18] = assay: Metabolic stability in NADPH-fortified human liver microsomes assessed as GSH adduct formation at 10 uM after 30 mins by HPLC/UV/MS analysis; format: ADME, Microsome; details: 0.5 h
Summary of the method: (§1)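 Pooled rat or human liver microsomes 1 mg/mL, 10 μM substrate, 100 mM potassium phosphate pH 7.4, 37 °C, started with NADPH-regenerating system (1.3 mM NADP+, 3.3 mM glucose-6-phosphate, 3.3 mM MgCl2, 0.5 U/mL G6PDH); GSH 5 mM in trapping runs. Sampled 0 and 30 min, acetonitrile quench; abundance as UV peak area (330–340 nm) fraction of all drug-related components by HPLC/UV/MS.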

[19] = Metabolic stability in NADPH-fortified rat liver microsomes assessed as parent compound remaining at 10 uM after 30 mins by HPLC/UV/MS analysis; format: ADME, Microsome; details: read-out: Stability; summary of the method: as §1
Liver microsomes [20] = assay: Metabolic stability in NADPH-fortified human liver microsomes assessed as pyrazinone oxidation metabolite formation at 10 uM after 30 mins by HPLC/UV/MS analysis; format: ADME, Microsome; details: 0.5 h; summary of the method: as §1
Liver microsomes [21] = assay: Metabolic stability in NADPH-fortified rat liver microsomes assessed as GSH adduct formation at 10 uM after 30 mins by HPLC/UV/MS analysis; format: ADME, Microsome; details: 0.5 h; summary of the method: as §1
Liver microsomes [22] = assay: Metabolic stability in NADPH-fortified rat liver microsomes assessed as pyrazinone oxidation metabolite formation at 10 uM after 30 mins by HPLC/UV/MS analysis; format: ADME, Microsome; details: 0.5 h; summary of the method: as §1
[23] = Metabolic stability in NADPH-fortified human liver microsomes assessed as parent compound remaining at 10 uM after 30 mins by HPLC/UV/MS analysis; format: ADME, Microsome; details: read-out: Stability; summary of the method: as §1

Structure (SMILES)	IC50 [1] [nM]	remaining at 10 min, 3 µM [2] [%]	remaining at 10 min, 3 µM [3] [%]	bioavailability [7] [%]	Cmax [8] [nM]	clearance [9] [mL/min/kg]	AUC [10] [µM·h]	fraction unbound [11]	Vd [12] [L/kg]	bioavailability [13] [%]	half-life [15] [h]	Cmax [16] [nM]	AUC [17] [µM·h]	Activity (Liver microsomes [18]) [%]	remaining at 0.5 h, 10 µM [19] [%]	Activity (Liver microsomes [20]) [%]	Activity (Liver microsomes [21]) [%]	Activity (Liver microsomes [22]) [%]	remaining at 0.5 h, 10 µM [23] [%]	other results
COc1nc(C)c(Nc2nc(Cl)cn([C@H](C)C3CC3)c2=O)cc1C	1.5	77	55	–	–	–	–	–	–	–	–	–	–	–	–	–	–	–	–	–
COC[C@H](C1CC1)n1cc(Cl)nc(Nc2cc(C)c(OC)nc2C)c1=O	1.5	48	24	26	180	38	1.3	0.021	19	11	19	510	3	–	–	–	–	–	–	solubility [4]: 116 µg/mL (≈ 306 µM); solubility [5]: 6 µg/mL (≈ 15.8 µM); pKa [6]: 3.1; logD [14]: 3.9
C[C@@H](C1CC1)n1cc(Cl)nc(Nc2c(Cl)cc(OC(F)F)cc2Cl)c1=O	–	–	–	–	–	–	–	–	–	–	–	–	–	2	74	12	5	20	85	–
COC[C@H](C1CC1)n1cc(C#N)nc(Nc2cc(C)c(OC)nc2C)c1=O	12	60	51	–	–	–	–	–	–	–	–	–	–	–	–	–	–	–	–	–
COC[C@H](C1CC1)n1cc(Cl)nc(Nc2cc(C)c(OC(F)F)nc2C)c1=O	0.24	–	69	86	770	36	7	0.008	15	66	9.2	1300	9	5	42	1	3	1	75	–
Cc1cc(Nc2nc(Cl)cn([C@H](C)C3CC3)c2=O)c(C)nc1OC(F)F	0.3	100	86	–	–	–	–	–	–	–	–	–	–	–	–	–	–	–	–	–
CC[C@H](C1CC1)n1cc(Cl)nc(Nc2cc(C)c(OC(F)F)nc2C)c1=O	0.21	100	56	–	–	–	–	–	–	–	–	–	–	–	–	–	–	–	–	–
COC[C@@H](C)n1cc(Cl)nc(Nc2cc(C)c(OC(F)F)nc2C)c1=O	1.6	87	66	–	–	–	–	–	–	–	–	–	–	–	–	–	–	–	–	–
Cc1cc(Nc2nc(C#N)cn([C@H](C)C3CC3)c2=O)c(C)nc1OC(F)F	0.82	100	89	82	560	36	4.6	0.016	11	38	7.2	1400	9.9	7	80	< 1	8	< 1	88	–
